Experimental findings from ChEMBL document CHEMBL1155007, “Synthesis and monoamine transporter binding properties of 2beta-[3'-(substituted benzyl)isoxazol-5-yl]- and 2beta-[3'-methyl-4'-(substituted phenyl)isoxazol-5-yl]-3beta-(substituted phenyl)tropanes” (Bioorg Med Chem, 2008) are described below.

The target in assay [1] is Sodium-dependent noradrenaline transporter (Homo sapiens, UniProt P23975). The assay is described as follows: Displacement of [3H]nisoxetine from NET.
Assay [2] has as its target Sodium-dependent dopamine transporter (Homo sapiens, UniProt Q01959). Put plainly: Displacement of [3H]WIN-35428 from DAT. An outline of the steps:
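Competitive radioligand binding at the dopamine transporter, with 0.5 nM [3H]WIN35,428 as the final radioligand concentration. Compounds were tested as HCl salts. Values are means ± standard error of three or four experiments, each run in duplicate.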
(In general: Displacement assays read how much labelled ligand stays bound in the presence of the test substance.)

Assay [3] deals with Sodium-dependent serotonin transporter (Homo sapiens, UniProt P31645). The assay is described as follows: Displacement of [3H]paroxetine from 5HTT. The gist of the method: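 Competitive radioligand binding at the serotonin transporter, with 0.2 nM [3H]paroxetine as the final radioligand concentration. Compounds were tested as HCl salts. Values are means ± standard error of three or four experiments, each run in duplicate.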
Chain of Sodium-dependent serotonin transporter (P31645 whole entry): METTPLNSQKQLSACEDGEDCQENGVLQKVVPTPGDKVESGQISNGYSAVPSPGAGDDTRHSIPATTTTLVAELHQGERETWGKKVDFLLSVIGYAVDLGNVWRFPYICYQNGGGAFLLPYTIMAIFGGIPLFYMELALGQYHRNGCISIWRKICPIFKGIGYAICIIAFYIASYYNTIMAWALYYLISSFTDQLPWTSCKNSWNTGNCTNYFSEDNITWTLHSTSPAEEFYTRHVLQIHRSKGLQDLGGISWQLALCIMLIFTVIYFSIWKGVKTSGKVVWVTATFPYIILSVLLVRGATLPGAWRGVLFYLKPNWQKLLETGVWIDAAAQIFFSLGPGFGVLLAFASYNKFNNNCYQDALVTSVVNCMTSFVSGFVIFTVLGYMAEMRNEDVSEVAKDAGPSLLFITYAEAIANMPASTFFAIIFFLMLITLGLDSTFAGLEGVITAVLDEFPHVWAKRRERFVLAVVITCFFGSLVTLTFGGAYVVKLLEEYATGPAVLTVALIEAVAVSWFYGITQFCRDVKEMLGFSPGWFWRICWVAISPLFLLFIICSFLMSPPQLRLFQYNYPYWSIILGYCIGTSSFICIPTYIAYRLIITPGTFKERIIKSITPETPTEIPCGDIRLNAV

Chain of Sodium-dependent dopamine transporter (Q01959 whole entry): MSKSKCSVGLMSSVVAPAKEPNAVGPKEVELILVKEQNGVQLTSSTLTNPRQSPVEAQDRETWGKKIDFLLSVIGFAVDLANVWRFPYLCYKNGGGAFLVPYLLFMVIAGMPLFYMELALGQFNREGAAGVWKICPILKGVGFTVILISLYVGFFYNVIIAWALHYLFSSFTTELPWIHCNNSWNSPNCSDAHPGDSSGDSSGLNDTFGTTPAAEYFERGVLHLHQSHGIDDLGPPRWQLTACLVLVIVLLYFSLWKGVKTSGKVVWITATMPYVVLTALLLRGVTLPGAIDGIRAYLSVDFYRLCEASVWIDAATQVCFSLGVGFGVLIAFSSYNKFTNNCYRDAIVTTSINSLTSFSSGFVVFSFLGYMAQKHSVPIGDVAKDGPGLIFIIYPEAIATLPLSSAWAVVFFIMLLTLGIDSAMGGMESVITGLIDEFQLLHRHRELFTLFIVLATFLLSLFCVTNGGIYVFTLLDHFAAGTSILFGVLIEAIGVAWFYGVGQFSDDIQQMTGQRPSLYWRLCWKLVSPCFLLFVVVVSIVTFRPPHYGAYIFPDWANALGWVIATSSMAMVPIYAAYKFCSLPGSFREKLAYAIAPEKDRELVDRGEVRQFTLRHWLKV
Chain of Sodium-dependent noradrenaline transporter (P23975 whole entry): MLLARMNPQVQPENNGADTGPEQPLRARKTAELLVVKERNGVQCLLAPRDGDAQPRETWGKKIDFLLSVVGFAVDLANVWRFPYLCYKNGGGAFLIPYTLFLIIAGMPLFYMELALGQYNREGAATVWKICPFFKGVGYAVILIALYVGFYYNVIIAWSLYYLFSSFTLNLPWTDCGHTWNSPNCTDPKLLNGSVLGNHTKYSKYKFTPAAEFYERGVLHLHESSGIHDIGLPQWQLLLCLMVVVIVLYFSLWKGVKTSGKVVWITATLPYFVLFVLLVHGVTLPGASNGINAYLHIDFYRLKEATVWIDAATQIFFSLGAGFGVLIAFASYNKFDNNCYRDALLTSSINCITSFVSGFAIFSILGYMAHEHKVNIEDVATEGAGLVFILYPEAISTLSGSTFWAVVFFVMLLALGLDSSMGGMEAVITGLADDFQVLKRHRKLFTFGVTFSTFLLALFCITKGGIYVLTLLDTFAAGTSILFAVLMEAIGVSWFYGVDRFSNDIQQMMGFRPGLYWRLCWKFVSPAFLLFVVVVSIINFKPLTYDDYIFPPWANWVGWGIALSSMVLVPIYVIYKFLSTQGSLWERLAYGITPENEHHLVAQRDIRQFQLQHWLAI

Take `Cc1ccc([C@H]2CC3CCC([C@H]2c2onc(C)c2-c2ccc(F)cc2)N3C)cc1` (some centres not stated): the Ki (in general, a measure of affinity in units of concentration, obtained from inhibition or displacement) in assay [1] was 349 nM; in assay [3] it was more than 2000 nM. Also, the IC50 – broadly, the concentration needed to halve the response being measured – in assay [2] was determined as 76 nM.
In the same order, the values of `Cc1noc([C@@H]2C3CCC(C[C@@H]2c2ccc(Cl)cc2)N3C)c1-c1ccc(Cl)cc1` (some centres not stated) are 788 nM, 387 nM and 68.7 nM.
Turning to `CN1C2CCC1[C@@H](c1cc(-c3ccc(F)cc3)no1)[C@@H](c1ccc(Cl)cc1)C2` (some centres not stated), the inhibition constant Ki in assay [1] was 553 nM; in assay [3], 660 nM. This compound also gave an IC50 in assay [2] of 1.86 nM.
In the same order, the values of `Cc1noc([C@@H]2C3CCC(C[C@@H]2c2ccc(Cl)cc2)N3C)c1-c1ccc(F)cc1` (some centres not stated) are 466 nM, 908 nM and 111 nM.
The matching figures for `COc1ccc(-c2c(C)noc2[C@@H]2C3CCC(C[C@@H]2c2ccc(Cl)cc2)N3C)cc1` (some centres not stated): more than 2000 nM, 1800 nM and 81.6 nM.
On to `Cc1ccc([C@H]2CC3CCC([C@H]2c2cc(-c4ccc(Cl)cc4)no2)N3C)cc1` (some centres not stated), for which the Ki in assay [1] and in assay [3] was more than 2000 nM each time. The compound also registered an IC50 in assay [2] of 8.74 nM.
Take `CN1C2CCC1[C@@H](c1cc(Cc3ccc(F)cc3)no1)[C@@H](c1ccc(Cl)cc1)C2` (some centres not stated): the figures for the Ki in assay [1] and in assay [3] were 435 nM and 72 nM, respectively. This compound displayed an IC50 in assay [2] of 8.6 nM.
The matching figures for `COc1ccc(Cc2cc([C@@H]3C4CCC(C[C@@H]3c3ccc(C)cc3)N4C)on2)cc1` (some centres not stated): 357 nM, 41.1 nM and 9.6 nM.
In the same order, the values of `Cc1ccc(Cc2cc([C@@H]3C4CCC(C[C@@H]3c3ccc(C)cc3)N4C)on2)cc1` (some centres not stated) are 770 nM, 89.7 nM and 6.9 nM.
In the same order, the values of `Cc1ccc(-c2c(C)noc2[C@@H]2C3CCC(C[C@@H]2c2ccc(C)cc2)N3C)cc1` (some centres not stated) are more than 2000 nM, 1000 nM and 173 nM.
On to `Cc1ccc(Cc2cc([C@@H]3C4CCC(C[C@@H]3c3ccc(Cl)cc3)N4C)on2)cc1` (some centres not stated), for which the Ki was 1100 nM in assay [1] and 42.9 nM in assay [3]. This compound also registered an IC50 in assay [2] of 22.1 nM.
The matching figures for `COc1ccc(-c2c(C)noc2[C@@H]2C3CCC(C[C@@H]2c2ccc(C)cc2)N3C)cc1` (some centres not stated): 1300 nM, more than 2000 nM and 119 nM.
The matching figures for `Cc1ccc([C@H]2CC3CCC([C@H]2c2cc(Cc4ccc(Cl)cc4)no2)N3C)cc1` (some centres not stated): 840 nM, 85 nM and 22.2 nM.
On to `Cc1ccc([C@H]2CC3CCC([C@H]2c2onc(C)c2-c2ccc(Cl)cc2)N3C)cc1` (some centres not stated), for which the inhibition constant (Ki) in assay [1] amounted to 519 nM; in assay [3], 864 nM. Further, the half-inhibitory concentration (IC50) in assay [2] was determined as 65.7 nM.
Consider `Cc1ccc([C@H]2CC3CCC([C@H]2c2cc(-c4ccc(F)cc4)no2)N3C)cc1` (some centres not stated), for which the Ki in assay [1] is 552 nM; in assay [3], more than 2000 nM. Also, the IC50 in assay [2] was found to be 6.45 nM.
With `COc1ccc(-c2cc([C@@H]3C4CCC(C[C@@H]3c3ccc(C)cc3)N4C)on2)cc1` (some centres not stated), the figures for the Ki in assay [1] and in assay [3] were 455 nM and 366 nM, respectively. The compound further returned an IC50 in assay [2] of 3.93 nM.
`Cc1ccc(-c2c(C)noc2[C@@H]2C3CCC(C[C@@H]2c2ccc(Cl)cc2)N3C)cc1` (some centres not stated): the Ki in assay [1] is more than 2000 nM; in assay [3], 297 nM. Moreover, in assay [2], the IC50 was 135 nM.
In the same order, the values of `Cc1ccc(-c2cc([C@@H]3C4CCC(C[C@@H]3c3ccc(Cl)cc3)N4C)on2)cc1` (some centres not stated) are 1030 nM, 522 nM and 4.09 nM.
Regarding `COc1ccc(Cc2cc([C@@H]3C4CCC(C[C@@H]3c3ccc(Cl)cc3)N4C)on2)cc1` (some centres not stated), the results for the Ki in assay [1] and in assay [3] were 347 nM and 14.4 nM, respectively. The same compound yielded a half-maximal inhibitory concentration (IC50) in assay [2] of 6.1 nM.
In the same order, the values of `CN1C2CCC1[C@@H](c1cc(Cc3ccc(Cl)cc3)no1)[C@@H](c1ccc(Cl)cc1)C2` (some centres not stated) are 677 nM, 79 nM and 17.5 nM.
In the same order, the values of `COc1ccc(-c2cc([C@@H]3C4CCC(C[C@@H]3c3ccc(Cl)cc3)N4C)on2)cc1` (some centres not stated) are 454 nM, 535 nM and 1.57 nM.
In the same order, the values of `Cc1ccc([C@H]2CC3CCC([C@H]2c2cc(Cc4ccc(F)cc4)no2)N3C)cc1` (some centres not stated) are 454 nM, 113 nM and 5.9 nM.
Consider `CN1C2CCC1[C@@H](c1cc(-c3ccc(Cl)cc3)no1)[C@@H](c1ccc(Cl)cc1)C2` (some centres not stated), for which the Ki in assay [1] and in assay [3] was more than 2000 nM each time. In assay [2], this compound gave an IC50 of 6.42 nM.
With `Cc1ccc(-c2cc([C@@H]3C4CCC(C[C@@H]3c3ccc(C)cc3)N4C)on2)cc1` (some centres not stated), the Ki in assay [1] and in assay [3] was more than 2000 nM throughout. This compound registered an IC50 in assay [2] of 13 nM.
